Assay outcomes from PubChem BioAssay.
AHR act: activators of human aryl hydrocarbon receptor; P35869; AHR-responsive luciferase reporter cells, luminescence; activation, % at 5 µM; 2.5% of 320,000 active; in the data active = activation above about 47%
NF-kB neuron act: NF-kB expression increase, human neuronal cells | fold change at 12.5 µM | NF-kB reporter expression; hits give high values | 1.6% of 190,000 active; in the data active = fold change above about 3.3
PERK inhibitor: inhibitors of human PERK kinase; inhibition, % at 5.6 µM; 0.17% of 220,000 active; AID 1416; CHO PERK-DD fusion, SEAP luminescence translation reporter;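 active = inhibition above the mean inhibition of all tested compounds plus 3 SD, set separately per screening campaign, cut at about 2.9% in these data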;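 also: PERK kinase domain activated by AP20187 dimerizer at 100 nM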
Target sequence (Q9NZJ5 whole entry, looked up, the tested form may be a part): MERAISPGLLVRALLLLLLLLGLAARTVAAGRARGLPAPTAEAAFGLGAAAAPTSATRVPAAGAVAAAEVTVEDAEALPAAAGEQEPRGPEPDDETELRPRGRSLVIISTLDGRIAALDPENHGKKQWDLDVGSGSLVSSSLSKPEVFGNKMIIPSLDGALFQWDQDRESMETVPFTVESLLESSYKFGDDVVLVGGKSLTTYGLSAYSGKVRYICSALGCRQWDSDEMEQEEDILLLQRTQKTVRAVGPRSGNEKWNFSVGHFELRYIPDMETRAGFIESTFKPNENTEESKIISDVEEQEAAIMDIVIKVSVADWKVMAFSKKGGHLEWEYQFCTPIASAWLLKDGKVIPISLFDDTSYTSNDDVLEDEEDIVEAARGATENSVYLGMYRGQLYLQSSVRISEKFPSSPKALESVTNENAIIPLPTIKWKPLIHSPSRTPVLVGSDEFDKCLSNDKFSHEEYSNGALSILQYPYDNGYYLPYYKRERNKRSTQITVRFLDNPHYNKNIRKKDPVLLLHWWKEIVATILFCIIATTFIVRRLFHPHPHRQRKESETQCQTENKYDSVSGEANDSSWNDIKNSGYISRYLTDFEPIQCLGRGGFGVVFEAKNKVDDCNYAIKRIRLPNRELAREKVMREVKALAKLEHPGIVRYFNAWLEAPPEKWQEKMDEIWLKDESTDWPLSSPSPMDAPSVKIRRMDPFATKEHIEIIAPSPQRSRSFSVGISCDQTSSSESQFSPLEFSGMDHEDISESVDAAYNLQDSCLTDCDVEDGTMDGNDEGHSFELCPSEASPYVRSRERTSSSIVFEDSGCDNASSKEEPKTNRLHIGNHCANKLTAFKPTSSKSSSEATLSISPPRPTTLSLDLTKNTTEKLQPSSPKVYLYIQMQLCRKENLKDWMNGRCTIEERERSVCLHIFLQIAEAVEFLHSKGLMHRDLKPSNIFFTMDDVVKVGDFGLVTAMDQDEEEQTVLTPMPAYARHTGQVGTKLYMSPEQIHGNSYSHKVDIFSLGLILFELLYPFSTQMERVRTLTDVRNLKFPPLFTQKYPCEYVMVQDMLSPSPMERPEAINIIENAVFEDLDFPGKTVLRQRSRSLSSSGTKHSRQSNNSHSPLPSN
Mdm2 ligase inh: blocks human Mdm2 ubiquitin ligase activity; Q00987; 0.11% of 210,000 active; cell-based MDM2 ubiquitination luciferase reporter, 2 h; 0 = plate control, 100 = twice control, blank-subtracted; signal enhancement, % at 5 µM;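 active = signal enhancement of 30% or more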;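 also: luminescence tracks abundance of the self-degrading MDM2-luciferase fusion protein; higher signal means inhibition of MDM2 E3 ligase activity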
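Material: Stable MDM2–luciferase fusion reporter cells | Amount: 2000 cells seeded into each well | Dosing: One concentration, 5 µM, with 0.2% DMSO | Incubation: 4 h cell settling then 2 h compound exposure, 37 °C | Measured by: Luciferase luminescence | Read-out basis: % enhancement relative to plate controls after blank subtraction | Benchmarks: Control and blank well means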
STAT1 activator: increases IFN-gamma driven STAT1 reporter signal. NIH 3T3 STAT1-luciferase reporter, luminescence; 100% = IFN-gamma alone, no compound. activation (% of control), % at 5.5 µM. 2.6% of 200,000 active;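 active = activation above the screen-wide mean activation plus 3 SD, cut at about 130% in these data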
APP 5'UTR act: activates APP 5'UTR luciferase reporter. activation, % at 2 µM. SH-SY5Y APP 5'UTR luciferase reporter, luminescence; zero percent = DMSO vehicle wells. 1% of 190,000 active;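 active = activation above a set limit, based on mean plus 3 SD of controls, cut at about 140% in these data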
A number is an active result; i = inactive; nt = no result shown. Shown are actives, neighbours in structure and some others; about 4.5% of the full set was active somewhere.

SMILES | AHR act | NF-kB neuron act | PERK inhibitor | Mdm2 ligase inh | STAT1 activator | APP 5'UTR act
CC(=O)Nc1nc2c(ccc3ccccc32)s1 | i | nt | nt | nt | nt | nt
O=C1CC(C(=O)O)S/C(=N\N=C\c2ccc(Br)cc2)N1 (stereo not drawn) | i | nt | i | i | nt | nt
Cc1cc(N2CCCCC2)n2ncc(-c3ccc(Cl)cc3)c2n1 | i | i | i | i | 139 | i
CC(C)c1ccc2[nH]c3nc(SCC(=O)N4CCOCC4)nnc3c2c1 | i | i | i | i | 131.4 | i
COc1cccc(CN2C[C@]34C=C[C@@H](C[C@@H]3S2(=O)=O)O4)c1 | i | nt | nt | i | nt | nt
COc1ccccc1C(=O)Nc1ccc2ccccc2c1 | 56.4 | nt | nt | nt | nt | nt
CC(=O)c1cccc(NC(=O)c2ccc(Br)o2)c1 | i | i | i | i | i | i
Cc1csc2ncc(C(=O)Nc3cccc(C(F)(F)F)c3)c(=O)n12 | i | nt | nt | nt | nt | nt
Cc1ccc(-n2nc3ccc(NC(=O)C(C)C)cc3n2)cc1 | i | i | i | i | 135 | 194
CC(=O)N1CCCc2cc(S(=O)(=O)N3CCCC(C)C3)ccc21 (stereo not drawn) | i | nt | nt | nt | nt | nt
CN1CCN(/N=C/c2nc(-c3ccccc3Cl)n3ccccc23)CC1 | i | i | i | i | i | i
COCn1c(-c2ccc(OC)c(OC)c2)nc2ccccc21 | i | i | i | i | 132 | i
CCOC(=O)c1c(C)[nH]c(C(=O)NNC(=O)c2ccc(Br)cc2)c1C | i | nt | nt | nt | nt | nt
CC(=O)c1ccc(S(=O)(=O)NC2CC(=O)N(c3ccc(Cl)cc3)C2)cc1 (stereo not drawn) | i | nt | nt | nt | nt | nt
Cc1csc2c(SCC(=O)NNC(=O)C(Cl)Cl)ncnc12 | i | nt | 3.1 | i | nt | nt
COc1ccc2c(c1)Cc1sc(NC(C)=O)nc1-2 | i | i | i | i | 145.6 | i
CCOC(=O)N1CCN(C(=O)c2cc3cc(F)ccc3[nH]2)CC1 | 57.9 | nt | nt | nt | nt | nt
Cc1ccc(Cc2cnc(NC(=O)C3CCCO3)s2)cc1 (stereo not drawn) | i | 4.51 | i | i | 134.6 | 145.2
Clc1ccc(-n2ncc3c(NCc4ccco4)ncnc32)cc1 | i | i | i | i | 150 | i
Cc1cccc(/C=N\NC(=O)c2sccc2-n2cccc2)c1 | 63.7 | i | i | i | i | i
CC(OC(=O)C1CC1)C(=O)Nc1ccc([N+](=O)[O-])cc1Cl (stereo not drawn) | i | i | i | i | i | i
NS(=O)(=O)c1ccc(CCNC(=O)COC(=O)C2CCCN2C(=O)c2cccs2)cc1 (stereo not drawn) | i | i | 3.3 | i | i | i
Cc1[nH]c2ccccc2c1/C=N/Nc1nc(N2CCCCC2)nc(N2CCCCC2)n1 | i | i | i | i | i | i
CN(C)CCNc1ncnc2c1sc1nc(-c3ccccc3)c3c(c12)CCCC3 | i | nt | i | i | nt | nt
CCOc1ccc(N(C)C(=O)CCc2nnc3ccc(NCc4ccco4)nn23)cc1 | i | nt | nt | nt | nt | nt
SMILES | AHR act | NF-kB neuron act | PERK inhibitor | Mdm2 ligase inh | STAT1 activator | APP 5'UTR act
Cc1cccnc1NC(=O)Nc1ccc(Cl)cc1 | 74.4 | nt | nt | nt | nt | nt
O=C(c1cnn2c(C(F)F)cc(C3CC3)nc12)N1CCc2ccccc2C1 | 49 | i | i | i | i | i
CCc1ccc2[nH]c(C(=O)Nc3ccc4c(c3)OCO4)cc2c1 | 72 | nt | i | i | nt | nt
C#CCNC(=O)C1=C[C@H](C)[C@@H](CCCO)[C@H](OCC)O1 | i | i | i | nt | i | i
CCn1nc(NC(=O)c2ccco2)c2cc3cc(C)ccc3nc21 | 53 | nt | i | i | nt | nt
Cc1cc(C)c(-c2cc(NC(=O)CSc3n[nH]c(N)n3)n(-c3ccccc3)n2)cc1C | 56.2 | i | i | i | i | i
N/C(=N\OC(=O)c1cc(Cl)ccc1Cl)c1ccncc1 | i | i | i | i | 141 | i
CC(=O)c1cccc2c(O)c(C3=Nc4ccccc4C3=O)[nH]c12 | 60.8 | 4.14 | i | i | i | i
Nc1[nH]c(N=NC(=O)c2ccc(Cl)cc2)c2ccccc12 | i | i | i | i | i | i
O=[N+]([O-])c1ccccc1Oc1ncccc1[N+](=O)[O-] | i | i | i | i | i | i
CN(C)/C=C1/N=C(c2ccccc2)OC1=O | i | i | i | i | i | i
CCCCn1c(N)c(N(Cc2ccccc2OC)C(=O)CN2C(=O)NC3(CCCC3)C2=O)c(=O)[nH]c1=O | i | nt | nt | nt | nt | nt
Cc1cc(NCCCCO)n2c(nc3ccccc32)c1C#N | i | i | i | i | i | i
O=C(CSc1ccc(-c2ccccc2)nn1)NCc1ccco1 | i | i | i | i | i | i
COc1ccc(C2C(C(=O)N3CCCCC3)CCC(=O)N2c2cc(OC)c(OC)c(OC)c2)cc1 (stereo not drawn) | i | i | i | 38.1 | i | i
Clc1ccccc1CSc1cc2c(nn1)-c1ccccc1CC2 | 72 | 3.7 | i | i | i | i
O=c1c2cc(N3CCOCC3)ccc2[nH]c(=S)n1CCc1ccccc1 | i | i | i | i | 131.6 | i
Cc1ccc(C(=O)N(C)CC(=O)Nc2cccc(F)c2)cc1S(=O)(=O)N1CCCCC1 | i | nt | nt | nt | nt | nt
CC(=O)c1cccc(NC(=O)C(C)N2CCc3ccccc3C2)c1 (stereo not drawn) | i | nt | i | nt | nt | nt
COc1ccc(/C=C2\SC(=O)N(CCNC(=O)CCS(=O)(=O)c3ccc(C)cc3)C2=O)cc1 | i | i | i | i | 131 | i
CCOc1ccc(N2CC(=O)N(c3ccc(OCC)cc3)CC2=O)cc1 | i | i | i | i | i | i
Cc1ccc(N=Nc2c(N)nn3c(C)cc(C)nc23)cc1 | 58 | i | i | i | i | i
Cc1ccc2oc(-c3ccco3)nc2c1 | i | i | i | i | 138 | i
CCN(CC)c1ccc(N=CN2CCOCC2)cc1 | i | nt | nt | nt | nt | nt
CCCCC(=O)N/N=C(\C)c1cccc(NC(=O)C2CC2)c1 | i | i | i | i | i | i
SMILES | AHR act | NF-kB neuron act | PERK inhibitor | Mdm2 ligase inh | STAT1 activator | APP 5'UTR act
Cc1cccc(OCCn2cc(/C=N/NC(=O)c3ccncc3)c3ccccc32)c1 | i | i | i | i | i | i
COc1cccc2c1OCC(C(=O)O)C2 (stereo not drawn) | i | i | i | i | i | i
O=C(O)COc1ccc(/C=N/Nc2nc(Nc3ccccc3)nc(N3CCCCC3)n2)cc1 | i | i | i | i | i | i
Cc1cc(C)c2c(N)c(C(=O)Nc3ccccc3Br)sc2n1 | i | nt | nt | nt | nt | nt
N/C(=N\N=C\c1ccc2c(c1)OCO2)c1nonc1N | i | 7.59 | i | i | 131.9 | 221.0
Cc1ccc(NC(=O)c2cccs2)cc1 | i | i | i | i | 131.1 | i
Cc1cc(NCCCN2CCOCC2)n2c(nc3ccccc32)c1C#N | 73 | i | i | i | i | i
